Results as given in PubChem BioAssay.
Active and inactive are the calls of the source. Cut-off read from the data, not from the text of the source, unless noted: active = inhibition above about 30%; inactive = the rest.

Assays:
[1] = reduced viability of SK-BR-3 breast cancer cells – cell-based, 24 h, human, pilot screen (AID 572;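 active = viability at or below 10% of carrier control in both of two separate runs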;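 note: compound exposure lasted between 18 and 24 h rather than exactly 24 h; 100% = carrier-treated control wells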); conditions: SK-BR-3 viability, CellTiter-Glo luminescence, at 10 µM, stronger effect = lower value
[2] = HUVEC growth inhibition – cell-based, human, primary screen (AID 575;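 active = viability at or below 30% in both replicate assays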;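 note: 100% = median of untreated cell wells with 0.1% DMSO on each plate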); conditions: HUVEC proliferation, CellTiter-Glo luminescence, 72 h; at 10 µM; stronger effect = lower value
Method in brief: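 System – primary HUVEC, no more than 12 passages · Medium – Low-serum (2% FBS) EBM, supplemented · Times – 72 h exposure, 37 °C, 5% CO2, 30 min RT equilibration · Measured by – luminescent ATP assay · Read-out – % viability relative to median vehicle-well signal on each plate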

[3] = H69AR cell proliferation blockers – human, duplicate replicates, primary screen (AID 580;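 active = viability at or under a set limit in both replicates, limit being median viability minus 3 SD, cut at about 48% in these data, passing the limit was not always enough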;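 note: 100% = mean luminescence of untreated wells and 0% = no signal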); conditions: H69AR lung tumor cells viability, ATP luminescence, 72 h; at 10 µM; stronger effect = lower value
[4] = MRP1 drug-resistance reversers in H69AR cells – cell-based, doxorubicin co-treatment, pilot screen (AID 601;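 active = viability loss from added drug above about 55%, and viability with drug at most 40%, in both replicates, limit read from the data, passing the limit was not always enough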); conditions: CellTiter-Glo, 72 h, at 10 µM; for differential viability (reversal): stronger effect = higher value
[5] = yeast transport mutant growth inhibition pilot in 384-well plates, post-Golgi transport modulator project (AID 636; in the data active = inhibition above about 31%); conditions: absorbance 615 nm, about 18 h, stronger effect = higher value
[6] = growth suppression of yeast trafficking mutant, preliminary HTS, modulators of trafficking downstream of Golgi apparatus project, 1536-format plate, OD 615 nm (AID 637); conditions: yeast transport mutant growth, absorbance 615 nm, 18 h; stronger effect = higher value
[7] = H69AR cells + 2 uM doxorubicin, measured here: viability with 2 uM doxorubicin, stronger effect = lower value
[8] = H69AR cells, compound alone cytotoxicity

| SMILES | viability [1] | viability [2] | viability [3] | differential viability (reversal) ([4]; H69AR cells + 2 uM doxorubicin) | viability [4, 7] [%] | viability [4, 8] [%] | inhibition [5] | inhibition [6] |
| --- | --- | --- | --- | --- | --- | --- | --- | --- |
| O=C1NC(c2cccnc2)C(C(=O)c2cccs2)C(O)(C(F)(F)F)N1 (configuration not stated) | 116% (inactive) | 113% (inactive) | 103% (inactive) | 4.9% (inactive) | 97.7 | 103 | -0.27% (inactive) | -0.18% (inactive) |
| OC[C@H]1O[C@@H](n2cnc3c(Nc4ccccc4)ncnc32)[C@H](O)[C@@H]1O | 95% (inactive) | 71.9% (inactive) | 84.4% (inactive) | 2.24% (inactive) | 82.1 | 84.4 | -2.34% (inactive) | 1.17% (inactive) |
| O=c1c2cnn(-c3ccccc3)c2ncn1/N=C/c1ccncc1 | 125% (inactive) | 108% (inactive) | 101% (inactive) | 18.9% (inactive) | 82.2 | 101 | -5.07% (inactive) | -4.91% (inactive) |
| O=C(NCC(=O)N(c1cccnc1)C(C(=O)NC1CCCCC1)c1cccnc1)c1ccco1 (configuration not stated) | 111% (inactive) | 113% (inactive) | 109% (inactive) | 9.06% (inactive) | 99.9 | 109 | -3.07% (inactive) | 4.91% (inactive) |
| COc1ccccc1OCc1nc2ccccc2[nH]1 | 69% (inactive) | 88.5% (inactive) | 99.3% (inactive) | -5.04% (inactive) | 104 | 99.3 | -6.16% (inactive) | -0.55% (inactive) |
| CCc1nnc(NC(=O)CSc2nnc(-c3cc4ccccc4cc3O)n2CC)s1 | 84% (inactive) | 78.4% (inactive) | 90.1% (inactive) | 1.08% (inactive) | 89.1 | 90.1 | -1.95% (inactive) | -3.28% (inactive) |
| CCc1c(C)nc2ncnn2c1NCCc1ccc(OC)c(OC)c1 | 64% (inactive) | 103% (inactive) | 80.6% (inactive) | -0.53% (inactive) | 81.1 | 80.6 | -7.03% (inactive) | -0.18% (inactive) |
| Cc1cc(NC(=O)Cc2c(F)cccc2Cl)no1 | 102% (inactive) | 95.5% (inactive) | 96% (inactive) | 6.76% (inactive) | 89.2 | 96 | -7.26% (inactive) | 3.64% (inactive) |
| CC(C)c1nc(NCC2CCCO2)c(C#N)c2c1COC(C)(C)C2 (configuration not stated) | 95% (inactive) | 74.9% (inactive) | 89.1% (inactive) | 4.7% (inactive) | 84.4 | 89.1 | -9.86% (inactive) | 13.9% (inactive) |
| Cc1noc(NS(=O)(=O)c2ccc(N)cc2)c1C | 97% (inactive) | 91% (inactive) | 105% (inactive) | 15.7% (inactive) | 89.1 | 105 | 2.34% (inactive) | -1.5% (inactive) |
| Cc1nc2ccccc2c(=O)n1NC(=O)Nc1ccccc1 | 111% (inactive) | 95.1% (inactive) | 107% (inactive) | 10.6% (inactive) | 96 | 107 | -1.2% (inactive) | -1.82% (inactive) |
| CC(COc1ccccc1)N(CCCl)Cc1ccccc1 (configuration not stated) | 107% (inactive) | 78.2% (inactive) | 56.1% (inactive) | 9.34% (inactive) | 46.7 | 56.1 | -0.65% (inactive) | -3.33% (inactive) |
| N#CCC(=O)Nc1ncn(Cc2ccccc2Cl)n1 | 95% (inactive) | 105% (inactive) | 95.2% (inactive) | -10.4% (inactive) | 106 | 95.2 | -4.52% (inactive) | 3.82% (inactive) |
| Cc1cccc(CC2CC(=O)N(c3ccccc3)C2=O)c1 (configuration not stated) | 117% (inactive) | 101% (inactive) | 102% (inactive) | 10.5% (inactive) | 91.9 | 102 | -3.77% (inactive) | -5.9% (inactive) |
| N#CCc1ccc(NC(=O)Nc2cccc(Cl)c2)cc1 | 88% (inactive) | 76.9% (inactive) | 92.5% (inactive) | -12.1% (inactive) | 105 | 92.5 | -6.44% (inactive) | 2.73% (inactive) |
| Cc1ccc(-n2ncc3c(=O)n(CC(=O)NCc4ccco4)cnc32)cc1 | 105% (inactive) | 76.5% (inactive) | 81.3% (inactive) | -12.3% (inactive) | 93.6 | 81.3 | 1.92% (inactive) | 1.77% (inactive) |
| CCCOc1cccc(C(=O)Nc2cc(NC(=O)c3ccco3)ccc2OC)c1 | 88% (inactive) | 85.1% (inactive) | 85% (inactive) | -6.07% (inactive) | 91.1 | 85 | -3.78% (inactive) | -2.55% (inactive) |
| Cc1ccc2nc(-c3ccc(S(=O)(=O)N4CCOCC4)cc3)cn2c1 | 138% (inactive) | 108% (inactive) | 105% (inactive) | 6.21% (inactive) | 98.5 | 105 | -1.17% (inactive) | -1.48% (inactive) |
| O=C1[C@@H]2C(c3ccccc3Cl)=NO[C@@H]2C(=O)N1Cc1ccccc1 | 96% (inactive) | 116% (inactive) | 104% (inactive) | 4.24% (inactive) | 100 | 104 | -6.76% (inactive) | 3.09% (inactive) |
| N#CC1=C(N)OC2=C(C(=O)CCC2)C1CCc1ccccc1 (configuration not stated) | 98% (inactive) | 91.9% (inactive) | 103% (inactive) | 14.2% (inactive) | 89.3 | 103 | -6.08% (inactive) | 1.64% (inactive) |
| CN(CC(=O)Nc1cccnc1)S(=O)(=O)c1cc(Cl)ccc1Cl | 104% (inactive) | 105% (inactive) | 91.7% (inactive) | -7.51% (inactive) | 99.2 | 91.7 | -0.14% (inactive) | 6.73% (inactive) |
| COc1cc(C(=O)OC(C)CN2CCCC2)cc(OC)c1OC (configuration not stated) | 99% (inactive) | 98.1% (inactive) | 108% (inactive) | 11.5% (inactive) | 97 | 108 | -3.65% (inactive) | 0.55% (inactive) |
| CC(C(=O)NC(=O)NC1CCCCC1)N1CCN(c2ccccn2)CC1 (configuration not stated) | 96% (inactive) | 95.6% (inactive) | 104% (inactive) | 14.7% (inactive) | 88.9 | 104 | -2.4% (inactive) | -3.27% (inactive) |
| CC(C)(C)c1nnc(NC(=O)C2CCN(c3ncccn3)CC2)s1 | 105% (inactive) | 115% (inactive) | 101% (inactive) | 14.3% (inactive) | 86.6 | 101 | -4.03% (inactive) | -0.82% (inactive) |
